Reference: PMC4586255 (DNA repair, 2010)
Residue numbers refer to the chain shown, from its start. Names and notes keep the numbering of the source.

B1: YFP-hEXO1-Q788A;L791A: PIP-box mutant of YFP-hEXO1 (protein, UniProt Q9UQ84 1-846, looked up, variant Q788A L791A)
Exonuclease 1: MGIQGLLQFIKEASEPIHVRKYKGQVVAVDTYCWLHKGAIACAEKLAKGEPTDRYVGFCMKFVNMLLSHGIKPILVFDGCTLPSKKEVERSRRERRQANLLKGKQLLREGKVSEARECFTRSINITHAMAHKVIKAARSQGVDCLVAPYEADAQLAYLNKAGIVQAIITEDSDLLAFGCKKVILKMDQFGNGLEIDQARLGMCRQLGDVFTEEKFRYMCILSGCDYLSSLRGIGLAKACKVLRLANNPDIVKVIKKIGHYLKMNITVPEDYINGFIRANNTFLYQLVFDPIKRKLIPLNAYEDDVDPETLSYAGQYVDDSIALQIALGNKDINTFEQIDDYNPDTAMPAHSRSHSWDDKTCQKSANVSSIWHRNYSPRPESGTVSDAPQLKENPSTVGVERVISTKGLNLPRKSSIVKRPRSAELSEDDLLSQYSLSFTKKTKKNSSEGNKSLSFSEVFVPDLVNGPTNKKSVSTPPRTRNKFATFLQRKNEESGAVVVPGTRSRFFCSSDSTDCVSNKVSIQPLDETAVTDKENNLHESEYGDQEGKRLVDTDVARNSSDDIPNNHIPGDHIPDKATVFTDEESYSFESSKFTRTISPPTLGTLRSCFSWSGGLGDFSRTPSPSPSTALQQFRRKSDSPTSLPENNMSDVSQLKSEESSDDESHPLREEACSSQSQESGEFSLQSSNASKLSQCSSKDSDSEESDCNIKLLDSQSDQTSKLRLSHFSKKDTPLRNKVPGLYKSSSADSLSTTKIKPLGPARASGLSKKPASIQKRKHHNAENKPGLAIKANELWKNFGFKKDSEKLPPCKKPLSPVRDNIQLTPEAEEDIFNKPECGRVQRAIFQ
modifications: N-terminal YFP tag
B2: YFP-hEXO1-Q285A;F288A: putative PIP-box substitution variant of YFP-hEXO1 (protein, UniProt Q9UQ84 1-846, looked up, variant Q285A F288A)
Exonuclease 1: B1 Exonuclease 1 with Q285A, F288A, A788Q, A791L
modifications: YFP tag
B3: YFP-hEXO1-Q154A;Y157A: putative PIP-box substitution variant of YFP-hEXO1 (protein, UniProt Q9UQ84 1-846, looked up, variant Q154A Y157A)
Exonuclease 1: B1 Exonuclease 1 with Q154A, Y157A, A788Q, A791L
modifications: N-terminal YFP tag
B4: hMLH1: fusion protein, CFP or YFP tagged MMR protein (protein)
chain: MSFVAGVIRRLDETVVNRIAAGEVIQRPANAIKEMIENCLDAKSTSIQVIVKEGGLKLIQIQDNGTGIRKEDLDIVCERFTTSKLQSFEDLASISTYGFRGEALASISHVAHVTITTKTADGKCAYRASYSDGKLKAPPKPCAGNQGTQITVEDLFYNIATRRKALKNPSEEYGKILEVVGRYSVHNAGISFSVKKQGETVADVRTLPNASTVDNIRSIFGNAVSRELIEIGCEDKTLAFKMNGYISNANYSVKKCIFLLFINHRLVESTSLRKAIETVYAAYLPKNTHPFLYLSLEISPQNVDVNVHPTKHEVHFLHEESILERVQQHIESKLLGSNSSRMYFTQTLLPGLAGPSGEMVKSTTSLTSSSTSGSSDKVYAHQMVRTDSREQKLDAFLQPLSKPLSSQPQAIVTEDKTDISSGRARQQDEEMLELPAPAEVAAKNQSLEGDTTKGTSEMSEKRGPTSSNPRKRHREDSDVEMVEDDSRKEMTAACTPRRRIINLTSVLSLQEEINEQGHEVLREMLHNHSFVGCVNPQWALAQHQTKLYLLNTTKLSEELFYQILIYDFANFGVLRLSEPAPLFDLAMLALDSPESGWTEEDGPKEGLAEYIVEFLKKKAEMLADYFSLEIDEEGNLIGLPLLIDNYVPPLEGLPIFILRLATEVNWDEEKECFESLSKECAMFYSIRKQYISEESTLSGQQSEVPGSIPNSWKWTVEHIVYKALRSHILPPKHFTEDGNILQLANLPDLYKVFERC
modifications: left off: GST, end not stated, kept
B5: YFP-hEXO1-C508X: COOH-terminally truncated version of YFP-hEXO1 (protein, UniProt Q9UQ84 1-507, looked up, fragment)
chain: MGIQGLLQFIKEASEPIHVRKYKGQVVAVDTYCWLHKGAIACAEKLAKGEPTDRYVGFCMKFVNMLLSHGIKPILVFDGCTLPSKKEVERSRRERRQANLLKGKQLLREGKVSEARECFTRSINITHAMAHKVIKAARSQGVDCLVAPYEADAQLAYLNKAGIVQAIITEDSDLLAFGCKKVILKMDQFGNGLEIDQARLGMCRQLGDVFTEEKFRYMCILSGCDYLSSLRGIGLAKACKVLRLANNPDIVKVIKKIGHYLKMNITVPEDYINGFIRANNTFLYQLVFDPIKRKLIPLNAYEDDVDPETLSYAGQYVDDSIALQIALGNKDINTFEQIDDYNPDTAMPAHSRSHSWDDKTCQKSANVSSIWHRNYSPRPESGTVSDAPQLKENPSTVGVERVISTKGLNLPRKSSIVKRPRSAELSEDDLLSQYSLSFTKKTKKNSSEGNKSLSFSEVFVPDLVNGPTNKKSVSTPPRTRNKFATFLQRKNEESGAVVVPGTRSRFF
modifications: N-terminal YFP tag
B6: YFP-hEXO1-S598X: COOH-terminally truncated version of YFP-hEXO1 (protein, UniProt Q9UQ84 1-597, looked up, fragment)
chain: MGIQGLLQFIKEASEPIHVRKYKGQVVAVDTYCWLHKGAIACAEKLAKGEPTDRYVGFCMKFVNMLLSHGIKPILVFDGCTLPSKKEVERSRRERRQANLLKGKQLLREGKVSEARECFTRSINITHAMAHKVIKAARSQGVDCLVAPYEADAQLAYLNKAGIVQAIITEDSDLLAFGCKKVILKMDQFGNGLEIDQARLGMCRQLGDVFTEEKFRYMCILSGCDYLSSLRGIGLAKACKVLRLANNPDIVKVIKKIGHYLKMNITVPEDYINGFIRANNTFLYQLVFDPIKRKLIPLNAYEDDVDPETLSYAGQYVDDSIALQIALGNKDINTFEQIDDYNPDTAMPAHSRSHSWDDKTCQKSANVSSIWHRNYSPRPESGTVSDAPQLKENPSTVGVERVISTKGLNLPRKSSIVKRPRSAELSEDDLLSQYSLSFTKKTKKNSSEGNKSLSFSEVFVPDLVNGPTNKKSVSTPPRTRNKFATFLQRKNEESGAVVVPGTRSRFFCSSDSTDCVSNKVSIQPLDETAVTDKENNLHESEYGDQEGKRLVDTDVARNSSDDIPNNHIPGDHIPDKATVFTDEESYSFESSKFTRTI
modifications: N-terminal YFP tag

These molecules were tested on PCNA replication foci in NIH3T3 cells. Details: CFP channel (CFP-PCNA) in cells co-expressing the hEXO1 protein; early S-phase foci; 50 co-transfected cells.
Format: cell-based, murine
In short: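 Murine NIH3T3 cells were kept in DMEM with 10% FBS and penicillin/streptomycin at 37 °C, 10% CO₂. Cells (2*10⁵ per glass-bottom dish) were seeded 24 h before ExGen500 co-transfection with 3 μg total plasmid (CFP-PCNA plus YFP fusion). Confocal imaging at 24–48 h. Co-transfected cells were counted and binned by pattern, e.g. "no foci" (diffuse CFP-PCNA, diffuse nuclear YFP).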

Molecule	Small foci (CFP-PCNA) [%]
B1	22
B2	34
B3	28

Same assay, conditions: CFP channel (CFP-PCNA) in cells co-expressing the hEXO1 protein; late S-phase foci; 50 co-transfected cells

Molecule	Large foci (CFP-PCNA) [%]
B1	8
B2	0
B3	0

Same assay, conditions: CFP channel (CFP-PCNA) in cells co-expressing the hEXO1 protein; mid S-phase foci; 50 co-transfected cells

Molecule	Mid Foci (CFP-PCNA) [%]
B1	18
B2	0
B3	4

Same assay, conditions: NIH3T3 cells co-expressing CFP-PCNA

Molecule	effect of expression on S-phase distribution
B1	no adverse effects on S-phase distribution
B2	unable to detect replication foci in late S-phase
B3	unable to detect replication foci in late S-phase

Same assay, conditions: NIH3T3 cells co-transfected with CFP-PCNA, 24–48 h

Molecule	foci formation and co-localization with PCNA during S-phase
B4	unable to observe CFP-PCNA co-localized YFP-hMLH1 foci
B5	none of the variant proteins were able to form foci or co-localize with PCNA during S-phase
B1	unable to form nuclear foci and does not co-localize with PCNA, at any time point during S-phase
B2	to some extent are able to form S-phase foci in co-localization with PCNA
B3	to some extent are able to form S-phase foci in co-localization with PCNA
B6	none of the variant proteins were able to form foci or co-localize with PCNA during S-phase

Same assay, conditions: NIH3T3 cells, confocal imaging

Molecule	sub-cellular localization
B5	strictly nuclear
B6	strictly nuclear
